In ChEMBL document CHEMBL3994580, “A novel class of α-glucosidase and HMG-CoA reductase inhibitors from Ganoderma leucocontextum and the anti-diabetic properties of ganomycin I in KK-Ay mice” (Eur J Med Chem, 2017):
The source made the active and inactive calls. The rule behind the calls is not given here.

Legend:
[1] = molecular target: Sucrase-isomaltase, intestinal (Rattus norvegicus, UniProt P23739); experiment: Inhibition of sucrase in rat small intestinal mucosa assessed as reduction in glucose production using sucrose as substrate measured after 40 mins by glucose oxidase assay
Sucrase-isomaltase, intestinal, sequence (P23739 1-1013 limits assumed): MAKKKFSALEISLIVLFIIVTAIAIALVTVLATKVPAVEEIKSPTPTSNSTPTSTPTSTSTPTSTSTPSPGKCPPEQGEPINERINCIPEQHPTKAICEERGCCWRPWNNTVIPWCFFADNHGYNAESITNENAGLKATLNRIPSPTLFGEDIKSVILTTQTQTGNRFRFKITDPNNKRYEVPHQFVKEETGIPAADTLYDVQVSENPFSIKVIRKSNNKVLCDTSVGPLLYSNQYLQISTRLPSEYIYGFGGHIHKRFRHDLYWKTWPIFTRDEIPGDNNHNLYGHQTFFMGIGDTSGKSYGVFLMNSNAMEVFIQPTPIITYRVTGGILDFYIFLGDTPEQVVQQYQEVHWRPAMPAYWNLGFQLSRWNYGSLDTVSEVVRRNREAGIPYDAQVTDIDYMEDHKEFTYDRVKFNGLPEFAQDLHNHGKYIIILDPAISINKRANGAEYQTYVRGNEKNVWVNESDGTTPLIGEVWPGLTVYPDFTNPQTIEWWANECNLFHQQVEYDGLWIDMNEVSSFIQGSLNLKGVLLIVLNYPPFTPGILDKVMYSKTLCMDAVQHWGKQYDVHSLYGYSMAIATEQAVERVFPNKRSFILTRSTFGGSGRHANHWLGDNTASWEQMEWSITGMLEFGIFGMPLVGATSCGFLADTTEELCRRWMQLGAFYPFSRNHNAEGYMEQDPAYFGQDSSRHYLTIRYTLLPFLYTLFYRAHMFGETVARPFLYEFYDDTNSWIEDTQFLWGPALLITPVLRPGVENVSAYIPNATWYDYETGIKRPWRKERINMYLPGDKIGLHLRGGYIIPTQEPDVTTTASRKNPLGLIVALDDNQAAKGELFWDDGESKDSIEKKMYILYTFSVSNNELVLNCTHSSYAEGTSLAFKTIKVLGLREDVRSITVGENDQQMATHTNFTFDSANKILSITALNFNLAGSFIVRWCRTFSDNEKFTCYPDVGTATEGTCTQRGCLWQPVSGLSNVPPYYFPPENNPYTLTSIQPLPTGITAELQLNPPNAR
Sucrase-isomaltase, intestinal, sequence (P23739 1014-1841 limits assumed): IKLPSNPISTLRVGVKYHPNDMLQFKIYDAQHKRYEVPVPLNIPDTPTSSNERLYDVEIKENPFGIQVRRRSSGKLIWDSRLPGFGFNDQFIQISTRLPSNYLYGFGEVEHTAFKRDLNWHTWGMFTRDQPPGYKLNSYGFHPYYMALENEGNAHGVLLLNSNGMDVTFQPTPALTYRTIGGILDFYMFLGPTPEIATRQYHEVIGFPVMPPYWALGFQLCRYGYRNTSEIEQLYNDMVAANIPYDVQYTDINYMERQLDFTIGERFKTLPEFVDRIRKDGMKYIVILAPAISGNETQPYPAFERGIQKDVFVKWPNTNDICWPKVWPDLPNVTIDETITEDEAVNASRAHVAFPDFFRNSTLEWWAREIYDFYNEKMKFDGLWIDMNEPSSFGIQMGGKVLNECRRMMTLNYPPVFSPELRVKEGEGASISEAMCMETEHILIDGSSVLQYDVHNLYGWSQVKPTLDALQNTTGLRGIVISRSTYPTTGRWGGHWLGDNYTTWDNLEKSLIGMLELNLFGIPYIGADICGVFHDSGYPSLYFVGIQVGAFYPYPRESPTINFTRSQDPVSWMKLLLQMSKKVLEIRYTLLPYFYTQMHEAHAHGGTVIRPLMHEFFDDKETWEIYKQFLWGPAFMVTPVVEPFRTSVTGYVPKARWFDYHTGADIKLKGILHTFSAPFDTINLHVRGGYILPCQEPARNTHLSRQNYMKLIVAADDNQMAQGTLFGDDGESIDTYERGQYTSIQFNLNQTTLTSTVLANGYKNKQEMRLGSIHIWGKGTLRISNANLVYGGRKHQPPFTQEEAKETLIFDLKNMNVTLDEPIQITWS
Outline: (§1)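 Rat small intestinal mucosa enzyme. Compound in DMSO mixed with substrate (maltose, sucrose or pNPG) and enzyme in 0.1 M phosphate buffer pH 6.9, incubated 40 min. Glucose released measured by glucose oxidase kit at 550 nm. Blank lacked enzyme, control lacked compound. Percent inhibition calculated from blank-corrected OD.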

[2] = Inhibition of maltase in rat small intestinal mucosa assessed as reduction in glucose production using maltose as substrate measured after 40 mins by glucose oxidase assay; outline: as §1
[3] = Inhibition of baker's yeast alpha-glucosidase using p-nitrophenyl alpha-D-glucopyranoside as substrate preincubated for 10 mins followed by substrate addition measured for 15 mins; parameters: species or system Saccharomyces cerevisiae
Outline: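 Baker's yeast α-glucosidase with pNPG, read at 405 nm. Control contained phosphate buffer in place of compound, and blank contained buffer in place of enzyme.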

Saccharomyces cerevisiae = experiment: Non-competitive inhibition of baker's yeast alpha-glucosidase using varying levels of p-nitrophenyl alpha-D-glucopyranoside as substrate preincubated for 10 mins followed by substrate addition measured for 15 mins by Lineweaver-Burk plot analysis
Outline: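 Kinetics with inhibitor at 0.3 to 1 μM against α-glucosidase. pNPG at 2, 4, 6 and 8 μM. Initial velocities measured with and without inhibitor, and inhibition type assigned from Michaelis-Menten and Lineweaver-Burk plots.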

[4] = Inhibition of alpha-glucosidase in rat small intestinal mucosa assessed as reduction in glucose production using p-nitrophenyl alpha-D-glucopyranoside as substrate measured after 40 mins by glucose oxidase assay; outline: as §1
[5] = molecular target: T1, 3-hydroxy-3-methylglutaryl-coenzyme A reductase (Sus scrofa, UniProt Q1W675); experiment: (§2) Inhibition of HMG-CoA reductase in pig liver microsomes using HMG-CoA as substrate preincubated for 5 mins followed by NADPH addition measured after 15 mins by colorimetric method
T1 sequence (Q1W675 whole entry): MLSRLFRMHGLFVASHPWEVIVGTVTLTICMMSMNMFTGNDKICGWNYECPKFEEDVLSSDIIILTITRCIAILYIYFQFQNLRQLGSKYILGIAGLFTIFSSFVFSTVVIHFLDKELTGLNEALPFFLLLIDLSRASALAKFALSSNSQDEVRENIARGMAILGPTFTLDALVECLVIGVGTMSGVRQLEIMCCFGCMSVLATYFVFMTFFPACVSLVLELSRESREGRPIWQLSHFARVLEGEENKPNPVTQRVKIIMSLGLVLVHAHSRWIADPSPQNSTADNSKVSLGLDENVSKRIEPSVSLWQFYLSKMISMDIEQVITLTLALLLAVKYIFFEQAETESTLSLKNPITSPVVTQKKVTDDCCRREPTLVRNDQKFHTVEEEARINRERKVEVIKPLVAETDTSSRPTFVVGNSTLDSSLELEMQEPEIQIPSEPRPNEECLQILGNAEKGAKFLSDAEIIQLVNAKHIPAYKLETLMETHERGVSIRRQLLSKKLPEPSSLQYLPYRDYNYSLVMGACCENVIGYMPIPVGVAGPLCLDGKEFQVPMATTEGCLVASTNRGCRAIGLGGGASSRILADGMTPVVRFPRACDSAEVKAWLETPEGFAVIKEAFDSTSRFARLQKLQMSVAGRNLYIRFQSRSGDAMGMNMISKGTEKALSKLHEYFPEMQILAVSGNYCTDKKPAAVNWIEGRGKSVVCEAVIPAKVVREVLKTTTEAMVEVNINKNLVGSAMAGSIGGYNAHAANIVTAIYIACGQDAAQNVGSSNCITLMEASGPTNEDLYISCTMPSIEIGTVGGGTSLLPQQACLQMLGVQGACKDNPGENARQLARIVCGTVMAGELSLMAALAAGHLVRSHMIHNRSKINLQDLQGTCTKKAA
Outline: (§3)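 HMG-CoA reductase activity followed by absorbance at 340 nm. Blank had potassium phosphate buffer instead of enzyme, and control had buffer instead of compound. Percent inhibition calculated from blank-corrected OD.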

[6] = molecular target: T2, 3-hydroxy-3-methylglutaryl-coenzyme A reductase (Sus scrofa) (UniProt Q1W675); experiment: as §2; outline: as §3
T2 sequence (whole entry): T1 sequence (Q1W675 whole entry)

Mus musculus [7] = experiment: Antidiabetic activity in KK-Ay diabetic mouse model assessed as reduction in blood glucose level at 10 mg/kg/day administered via oral gavage once daily measured on day 19 at 30 to 60 mins post insulin challenge by insulin tolerance test; format: functional, organism-based
Outline: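 ITT on day 19 of treatment: after 4 h fasting, insulin 0.6 U·kg-1 given intraperitoneally. Glycaemia was sampled from the tail tip before and at set times after injection, and the AUC was computed. Mean ± SEM, n = 8.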

Mus musculus [8] = experiment: Antidiabetic activity in KK-Ay diabetic mouse model assessed as reduction in serum insulin level at 10 mg/kg/day administered via oral gavage once daily for 21 days; format: functional, organism-based
Outline: (§4)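 Male KK-Ay mice (8 weeks old) on high-fat diet with water ad libitum, dosed by gavage once daily for 21 days (1 or 5 mg/kg test; rosiglitazone 10 mg/kg); female C57BL/6J mice as normal controls. Blood collected at study end. Serum lipids, insulin and glucose measured per cited method. ISI calculated from fasting blood glucose and fasting insulin. Mean ± SEM, n = 7-8.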

Mus musculus [9] = experiment: Toxicity in KK-Ay diabetic mouse model assessed as changes in body weight at 10 mg/kg/day administered via oral gavage once daily for 21 days measured every 3 days during compound dosing; format: organism-based; conditions: in vivo
Outline: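 In high-fat-fed KK-Ay mice gavaged once daily for 21 days, individual body weight and cage food consumption were recorded every 3 days. Mean ± SEM, n = 8.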

Mus musculus [10] = experiment: Decrease in size of adipocytes in abdominal white adipose tissue in KK-Ay diabetic mouse model at 10 mg/kg/day administered via oral gavage once daily for 21 days by haematoxylin and eosin staining based microscopic or morphometric method; format: functional, organism-based
Outline: (§5)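 At study end, liver and abdominal white adipose tissue were fixed in 10% formaldehyde PBS (pH 7.4), paraffin-embedded, sectioned and stained with haematoxylin/eosin. Sections were assessed by microscopy or morphometry at 20×.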

Mus musculus [11] = experiment: Antidiabetic activity in KK-Ay diabetic mouse model assessed as reduction in blood glucose level after 4 hrs fasting at 10 mg/kg/day administered via oral gavage once daily measured on day 3 post dose; format: functional, organism-based
Outline: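 KK-Ay mice on high-fat diet, gavaged once daily (1 or 5 mg/kg; rosiglitazone 10 mg/kg). Blood glucose monitored sequentially after 4 h fasting. Mean ± SEM, n = 8, compared with the KK-Ay model group.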

Mus musculus [12] = experiment: Effect on serum AST level in KK-Ay diabetic mouse model at 10 mg/kg/day administered via oral gavage once daily for 21 days; format: functional, organism-based; outline: as §4
Mus musculus [13] = experiment: Antidiabetic activity in KK-Ay diabetic mouse model assessed as reduction in free diet blood glucose level at 10 mg/kg/day administered via oral gavage once daily measured on day 3 post dose; format: functional, organism-based
Outline: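 Non-fasted (free diet) blood glucose was tracked serially in high-fat-fed KK-Ay mice given daily gavage doses (1 or 5 mg/kg; rosiglitazone 10 mg/kg). Mean ± SEM, n = 8.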

Mus musculus [14] = experiment: Hypoglycemic activity in KK-Ay diabetic mouse model assessed as increase in liver hepatic glycogen level at 10 mg/kg/day administered via oral gavage once daily for 4 weeks; format: functional, organism-based
Mus musculus [15] = experiment: Hypolipidemic activity in KK-Ay diabetic mouse model assessed as reduction in serum NEFA level at 10 mg/kg/day administered via oral gavage once daily for 21 days; format: functional, organism-based; outline: as §4
Mus musculus [16] = experiment: Decrease in hepatocyte hypertrophy in KK-Ay diabetic mouse model at 10 mg/kg/day administered via oral gavage once daily for 21 days by haematoxylin and eosin staining based microscopic or morphometric method; format: functional, organism-based; outline: as §5
Mus musculus [17] = experiment: Hypolipidemic activity in KK-Ay diabetic mouse model assessed as reduction in serum total cholesterol level at 10 mg/kg/day administered via oral gavage once daily for 21 days; format: functional, organism-based; outline: as §4
Mus musculus [18] = experiment: Antidiabetic activity in KK-Ay diabetic mouse model assessed as reduction in blood glucose level at 10 mg/kg/day administered via oral gavage once daily for 21 days measured at 30 to 60 mins post glucose challenge by oral glucose tolerance test; format: functional, organism-based
Outline: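 OGTT on day 21 of daily gavage dosing in KK-Ay mice. Blood glucose read at time points including 30 and 60 min, and the AUC was calculated. Mean ± SEM, n = 8.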

Mus musculus [19] = experiment: Antidiabetic activity in KK-Ay diabetic mouse model assessed as reduction in HbA1C level at 10 mg/kg/day administered via oral gavage once daily for 21 days; format: functional, organism-based
Mus musculus [20] = experiment: Hypolipidemic activity in KK-Ay diabetic mouse model assessed as reduction in serum triglyceride level at 10 mg/kg/day administered via oral gavage once daily for 21 days; format: functional, organism-based; outline: as §4
Mus musculus [21] = experiment: Decrease in lipid droplet accumulation in liver in KK-Ay diabetic mouse model at 10 mg/kg/day administered via oral gavage once daily for 21 days by haematoxylin and eosin staining based microscopic or morphometric method; format: functional, organism-based; outline: as §5
Mus musculus [22] = experiment: Antidiabetic activity in KK-Ay diabetic mouse model assessed as increase in insulin sensitivity index at 10 mg/kg/day administered via oral gavage once daily for 21 days; format: functional, organism-based; outline: as §4

## C/C1=C/CC/C(=C/Cc2cc(O)ccc2O)C(=O)OC(C)(C)[C@H](O)CC1
[1]
  IC50: > 100 µM
[2]
  IC50: 45.8 µM
[3]
  IC50: 6.3 µM
Saccharomyces cerevisiae
  inhibition: Active
[4]
  IC50: 3.6 µM
[5]
  IC50: > 100 µM

## CC(C)=CCC/C(C)=C/CC/C(=C/Cc1cc(O)ccc1O)C(=O)O [GANOMYCIN B]
[1]
  IC50: 35.5 µM
[2]
  IC50: 17.8 µM
[3]
  IC50: 1.6 µM
Saccharomyces cerevisiae
  inhibition: Active
[4]
  IC50: 5.9 µM
[5]
  IC50: 29.3 µM
[6]
  inhibition: Dose-dependent effect

## C/C(C=O)=C\CC/C(C)=C/CCC1=C[C@H](c2cc(O)ccc2O)OC1=O
[1]
  IC50: > 100 µM
[2]
  IC50: 80.1 µM
[3]
  IC50: 12.7 µM
Saccharomyces cerevisiae
  inhibition: Active
[4]
  IC50: 15.8 µM
[5]
  IC50: > 100 µM

## CN(CCOc1ccc(CC2SC(=O)NC2=O)cc1)c1ccccn1 (stereo unspecified) [ROSIGLITAZONE]
Mus musculus [7]
  Activity: Active
Mus musculus [8]
  Activity: Active
Mus musculus [9]
  Activity: Toxic
Mus musculus [10]
  Activity: Active
Mus musculus [11]
  Activity: Active
Mus musculus [12]
  Activity: inactive
Mus musculus [13]
  Activity: Active
Mus musculus [14]
  Activity: inactive
Mus musculus [15]
  Activity: Active
Mus musculus [16]
  Activity: inactive
Mus musculus [17]
  Activity: Active
Mus musculus [18]
  Activity: Active
Mus musculus [19]
  Activity: Active
Mus musculus [20]
  Activity: Active
Mus musculus [21]
  Activity: inactive
Mus musculus [22]
  Activity: Active

## C[C@H]1O[C@H](O[C@H]2[C@H](O)[C@@H](O)[C@@H](O[C@H]3[C@H](O)[C@@H](O)C(O)O[C@@H]3CO)O[C@@H]2CO)[C@H](O)[C@@H](O)[C@@H]1N[C@H]1C=C(CO)[C@@H](O)[C@H](O)[C@H]1O (stereo partly specified) [ACARBOSE]
[3]
  IC50: 273 µM

## CC(C)=CCC/C(C)=C/CC/C(=C\Cc1cc(O)ccc1O)C(=O)O
[1]
  IC50: > 100 µM
[2]
  IC50: > 100 µM
[3]
  IC50: > 100 µM
[4]
  IC50: > 100 µM
[5]
  IC50: > 100 µM

## COC1(c2cc(O)ccc2O)C=C(CC/C=C(\C)CC/C=C(\C)C=O)C(=O)O1 (stereo unspecified)
[1]
  IC50: > 100 µM
[2]
  IC50: 23.8 µM
[3]
  IC50: 10.2 µM
Saccharomyces cerevisiae
  inhibition: Active
[4]
  IC50: 15.8 µM
[5]
  IC50: 56.9 µM
[6]
  inhibition: Dose-dependent effect

## CC(C)=CCC/C(C)=C/CCC(CC(=O)c1cc(O)ccc1O)C(=O)O (stereo unspecified) [FORNICIN C]
[1]
  IC50: > 100 µM
[2]
  IC50: 46.2 µM
[3]
  IC50: 32.1 µM
Saccharomyces cerevisiae
  inhibition: Active
[4]
  IC50: 61.2 µM
[5]
  IC50: > 100 µM

## CC(C)=CCC/C(C)=C/CC/C(=C/C(=O)c1cc(O)ccc1O)C(=O)O
[1]
  IC50: > 100 µM
[2]
  IC50: 18.1 µM
[3]
  IC50: 3.2 µM
Saccharomyces cerevisiae
  inhibition: Active
[4]
  IC50: 6.4 µM
[5]
  IC50: 45.2 µM
[6]
  inhibition: Dose-dependent effect
